Source: PubChem BioAssay (The Scripps Research Institute Molecular Screening Center)
Sampled rows, rich in hits. Any-hit rate of the full collection: about 1.9%.
CHRM4 antagonist – human M4 muscarinic receptor antagonists, primary screen, CHO cells, Fluo-8 calcium fluorescence; 360,000 compounds, 0.73% hits; inhibition, % at 3 µM; Muscarinic acetylcholine receptor M4 (Homo sapiens), P08173; CHO-hM4 cells, ACh EC80;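 active = inhibition above its plate's cutoff, the mean inhibition of sample wells plus 3 SD, cut at about 27% in these data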;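 also: 0% = acetylcholine EC80 with DMSO and 100% = DMSO without agonist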
M5 ag – human M5 muscarinic receptor agonists, primary screen, CHO-K1 cells, Fluo-8 calcium fluorescence; Muscarinic acetylcholine receptor M5 (Homo sapiens), P08912; CHO-K1 hM5 cells; 0% DMSO wells, 100% maximal acetylcholine response; activation, % at 3 µM; 360,000 compounds, 0.19% hits; AID 624037, 2012;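 active = activation above the run's mean over test compounds plus 3 SD, cut at about 23% in these data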;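 also: signal is peak over basal fluorescence ratio across the kinetic read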
Target sequence (P08912 whole entry, looked up): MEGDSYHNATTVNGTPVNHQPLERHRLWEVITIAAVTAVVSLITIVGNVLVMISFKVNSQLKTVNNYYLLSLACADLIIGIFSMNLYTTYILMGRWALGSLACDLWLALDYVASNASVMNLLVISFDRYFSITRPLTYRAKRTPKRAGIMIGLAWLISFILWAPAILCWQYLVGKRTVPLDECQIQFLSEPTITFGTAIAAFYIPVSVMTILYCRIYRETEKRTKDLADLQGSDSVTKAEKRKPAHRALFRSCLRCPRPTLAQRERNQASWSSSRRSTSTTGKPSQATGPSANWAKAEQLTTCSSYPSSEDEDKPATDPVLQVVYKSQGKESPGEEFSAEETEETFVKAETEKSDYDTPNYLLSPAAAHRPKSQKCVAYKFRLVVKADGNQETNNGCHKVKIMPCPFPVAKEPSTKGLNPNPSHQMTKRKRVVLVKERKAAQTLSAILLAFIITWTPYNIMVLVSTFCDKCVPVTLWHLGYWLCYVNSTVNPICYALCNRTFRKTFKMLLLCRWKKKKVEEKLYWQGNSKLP
M5 PAM – human M5 muscarinic receptor positive allosteric modulators, primary screen, CHO-K1 cells, Fluo-8 calcium fluorescence | AID 624038, 2012 | CHO-K1 hM5, ACh EC20 PAM; 0% = ACh EC20, 100% = ACh EC100 | activation, % at 3 µM | Muscarinic acetylcholine receptor M5 (Homo sapiens), P08912 | 360,000 compounds, 0.3% hits;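 active = activation above the run cutoff, the mean activation of all test compounds plus 3 SD, cut at about 18% in these data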
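Probe or stimulus: acetylcholine, EC20 level; Assay system: human M5 receptor in CHO-K1 cells; Schedule: compound preincubation 140 s before EC20 acetylcholine addition; Technique: intracellular calcium via Fluo-8 fluorescence; Dosing: single-point, 3 µM nominal; Read-out basis: percent activation from peak-over-basal fluorescence ratio, scaled EC20-to-EC100 acetylcholine; Repeats: one well per compound, no replicates.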
M5 antag – human M5 muscarinic receptor antagonists, primary screen, CHO cells, Fluo-8 calcium fluorescence | Muscarinic acetylcholine receptor M5 (Homo sapiens), P08912 | inhibition, % at 3 µM | 360,000 compounds, 0.59% hits | AID 624040, 2012 | CHO-hM5 cells, ACh EC80;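 active = inhibition above a per-plate cutoff, the mean of that plate's test compounds plus 3 SD, cut at about 27% in these data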;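 also: 0% = acetylcholine EC80 with DMSO and 100% = DMSO without agonist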
M4 ag – human M4 muscarinic receptor agonists, primary screen, CHO-K1 cells, Fluo-8 calcium fluorescence. CHO-K1 hM4/Gqi5; vehicle 0%, full acetylcholine response 100%. activation, % at 3 µM. 360,000 compounds, 0.14% hits;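 active = activation above the run mean over all test wells plus 3 SD, cut at about 32% in these data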;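 also: peak over basal fluorescence ratio per well then scaled between controls; 0% = DMSO wells and 100% = acetylcholine at EC100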
CHRM4 PAM – human M4 muscarinic receptor positive allosteric modulators, primary screen, CHO-K1 cells, Fluo-8 calcium fluorescence | Muscarinic acetylcholine receptor M4 (Homo sapiens), P08173 | CHO-K1 hM4/Gqi5, ACh EC20; 0% = ACh EC20, 100% = maximal ACh | activation, % at 3 µM | 360,000 compounds, 0.4% hits;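 active = activation above its plate's cutoff, the mean activation of sample wells plus 3 SD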
* = called active by the depositor.

SMILES	CHRM4 antagonist	M5 ag	M5 PAM	M5 antag	M4 ag	CHRM4 PAM
Cc1ccc(S(=O)(=O)N2CCC(C(=O)NCCc3ccccn3)CC2)cc1	7	2	-3	12	1	-8
O=C(NCCCCc1ccccc1)c1ccc(Br)o1	-9	0	-4	10	1	9
COc1ccc(NS(=O)(=O)c2cccc(NC(=O)COc3ccccc3[N+](=O)[O-])c2)cc1	8	7	-33	19	17	-9
C/C(CS(=O)(=O)c1ccc(Cl)cc1)=N/NC(N)=S	-11	3	4	-3	1	20*
CCn1c(NC(=O)c2ccccc2F)c(-c2cccs2)c(=O)c2ccccc21	29*	7	-9	1	0	-34
O=C1C=C(c2c(O)ccc3ccccc23)c2ccccc2C1=O	47*	-3	-5	17	20	-7
Cc1occc1-c1nnc(SCC(=O)Nc2nc(C(C)(C)C)cs2)o1	19	6	-23	30*	22	-9
CCC(C)(C(=O)Nc1c(C)cccc1C)N(C)C(=O)c1ccc2ccccc2n1 (centres undefined)	37*	-3	2	6	1	15
COc1ccc(S(=O)(=O)N2CCCCCC2)cc1C(=O)NCc1ccco1	-9	0	-3	9	3	-2
COc1ccc(Cl)cc1NC(=O)NNC(=O)C(=O)Nc1ccc(F)cc1	-1	2	-1	8	1	-4
COc1ccc(-c2nc(-c3cccc(C(F)(F)F)c3)no2)cc1OC	-1	-1	0	-5	1	30*
OC[C@H]1O[C@@H](c2nc(-c3ccc(C4OCCO4)cc3)no2)[C@H](O)[C@@H]1O	-6	0	-3	9	0	4
CS(=O)(=O)N(Cc1ccc(C(=O)NN=C2CCCC2)cc1)c1ccccc1	-1	0	-2	3	1	3
O=C(O)c1cnn(-c2ccccc2)c1-c1ccccc1	-7	2	19*	-19	0	4
COc1ccc(N(CC(=O)NCCc2ccccc2)C(=O)c2csnn2)cc1	0	-3	-11	32*	2	-3
CC(CN1c2ccccc2Sc2ccccc21)N(C)C (centres undefined)	99*	0	-18	99*	1	-19
Cn1cc(S(=O)(=O)N2CCc3ccccc32)cc1C(=O)NC(C)(C)C	37*	10	-22	41*	24	-12
Cc1ccc(C2Cc3cc(O)c(O)cc3CN2)cc1 (centres undefined)	-14	-2	10	-1	4	1
COc1cccc(N(CC(=O)NC2CCCCC2)C(=O)CCC(=O)Nc2nccs2)c1	6	-2	2	3	0	-8
CCOC(=O)c1cc(-c2cccs2)[nH]n1	14	-2	-14	16	0	27
Cc1cccc(NC(=O)c2ccc(S(=O)(=O)NCc3cccnc3)cc2)c1	-6	0	0	3	8	0
CNc1ccc(C=C2C=Cc3ccccc32)cc1	-5	6	2	2	3	8
Cc1cc(Cn2nc(C(=O)NCc3cccc(Br)c3)cc2-c2ccccc2)on1	0	-8	-7	12	4	-4
CCOC(=O)CCc1c(C)c2ccc(OCC(=O)N(CC)CC)c(C)c2oc1=O	36*	2	-6	6	-2	-15
